# Data published in article PMC5569452 (Iranian Journal of Basic Medical Sciences, 2017).
# pIC50: −log10 of the molar value. Where a name gives a salt, the structure may show the parent alone.
# Experiments:
# isolated rat atria [1] = assay: Spontaneously beating isolated rat atria, atria contraction force
# isolated rat atria [2] = assay: Spontaneously beating isolated rat atria, atria contraction rate; settings: for ACR increase, percentage over the base line: compound alone, 100 μM; for isoprenaline-induced ACR in presence of compound: isoprenaline 10^-6 M + compound 10^-4 M
# Summary of the method: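 Male Wistar rats (250-350 g) given reserpine 5 mg/kg i.p. 24 hr before euthanasia; thiopental 80 mg/kg i.p. anaesthesia. Whole atria hung at ~0.5 g resting tension in Krebs-Henseleit (95% O2/5% CO2, 37 °C, pH 7.4), equilibrated 30 min. Solvent or test compound (10 or 100 μM) added; after 20 min, cumulative isoprenaline. Contractions counted per minute; % increase over baseline; mean ± SEM, 5-6 experiments.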
# PDE3A = PDE3A (Homo sapiens, UniProt Q14432); assay: PDE assay kit; type: biochemical
# [3] = Cont: solvent + 1 μM isoprenaline (isoprenaline alone)
# [4] = compound 100 μM, cumulative isoprenaline
# PDE3A, sequence (Q14432 whole entry): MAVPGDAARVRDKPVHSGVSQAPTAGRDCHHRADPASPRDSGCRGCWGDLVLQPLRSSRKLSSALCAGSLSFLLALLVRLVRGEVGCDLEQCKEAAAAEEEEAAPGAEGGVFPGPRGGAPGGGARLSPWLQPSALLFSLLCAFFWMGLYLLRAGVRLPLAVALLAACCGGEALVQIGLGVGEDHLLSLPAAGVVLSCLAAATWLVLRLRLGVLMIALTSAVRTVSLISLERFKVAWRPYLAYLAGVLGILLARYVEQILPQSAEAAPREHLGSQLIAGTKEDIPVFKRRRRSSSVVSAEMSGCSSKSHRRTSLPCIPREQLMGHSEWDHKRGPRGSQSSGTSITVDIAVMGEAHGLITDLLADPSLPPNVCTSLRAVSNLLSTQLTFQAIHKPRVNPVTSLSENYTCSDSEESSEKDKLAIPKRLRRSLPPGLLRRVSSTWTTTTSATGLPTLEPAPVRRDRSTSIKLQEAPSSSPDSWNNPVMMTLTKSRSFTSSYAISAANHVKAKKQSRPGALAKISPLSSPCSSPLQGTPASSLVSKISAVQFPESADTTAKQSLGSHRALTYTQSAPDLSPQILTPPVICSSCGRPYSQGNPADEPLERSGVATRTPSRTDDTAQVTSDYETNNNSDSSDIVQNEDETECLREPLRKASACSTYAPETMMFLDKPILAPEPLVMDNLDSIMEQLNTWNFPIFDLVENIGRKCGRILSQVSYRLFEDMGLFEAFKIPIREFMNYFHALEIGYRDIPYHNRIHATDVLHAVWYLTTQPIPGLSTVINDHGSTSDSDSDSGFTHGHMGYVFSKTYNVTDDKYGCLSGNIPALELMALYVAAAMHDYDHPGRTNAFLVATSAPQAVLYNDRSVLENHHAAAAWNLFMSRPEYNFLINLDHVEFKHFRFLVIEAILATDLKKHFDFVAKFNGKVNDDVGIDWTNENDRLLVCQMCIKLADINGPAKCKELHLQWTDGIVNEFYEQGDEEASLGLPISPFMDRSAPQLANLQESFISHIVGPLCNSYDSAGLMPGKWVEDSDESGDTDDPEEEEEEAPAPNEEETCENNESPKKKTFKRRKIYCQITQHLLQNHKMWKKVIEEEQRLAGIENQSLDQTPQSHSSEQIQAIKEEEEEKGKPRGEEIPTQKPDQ
compound,measurement,setting,value
"CN(C(=O)CCCOc1ccc2[nH]c(=O)ccc2c1)C1CCCCC1 [cilostamide, 4-(1,2-dihydro-2-oxoquinolin-6-hydroxy)-N-cyclohexyl-N-methylbutanamide]",maximum ACFmax in combination with isoprenaline,isolated rat atria [1]; compound + isoprenaline 3×10^-6 M,25±5 % HSBL
same,maximum ACFmin in combination with isoprenaline,isolated rat atria [1]; compound + isoprenaline 10^-6 M,39 ±7 % HDBL
same,potentiation of the effect of isoprenaline on ACF,isolated rat atria [1]; compound added 20 min before isoprenaline,about 2.86 fold
same,ACFmax within 20 min,"isolated rat atria [1]; compound alone, 100 μM, 20 min",11±6 % HSBL
same,ACFmin within 20 min,"isolated rat atria [1]; compound alone, 100 μM, 20 min",16±6 % HDBL
same,ACFmax at the beginning of adding the compound,"isolated rat atria [1]; compound alone, 100 μM",24±9 % HSBL
same,ACFmin at the beginning of adding the compound (initial decrease),"isolated rat atria [1]; compound alone, 100 μM",9±4 % HDBL
same,"ACR increase, percentage over the base line",isolated rat atria [2],42±10%
same,isoprenaline-induced ACR in presence of compound,isolated rat atria [2],51±11 % HSBL
"Cc1cc(=O)[nH]c2ccc(OCCCC(=O)N3CCC(C)CC3)cc12 [mc2, 6-(4-(4-methylpiperidin-1-yl)-4-oxobutoxy)-4-methylquinolin-2(1H)-one]",pIC50,PDE3A,5.70
same,ACF (% increase baseline),isolated rat atria [1]; 10 μM mc2 + 1 μM isoprenaline,3±1 % increase baseline
same,ACF (% increase baseline),isolated rat atria [1]; 100 μM mc2 + 1 μM isoprenaline,60±5 % increase baseline
same,ACF reached in 20 min,"isolated rat atria [1]; compound alone, 100 μM, 20 min",40±7 % HSBL
same,ACFmin within 20 min,"isolated rat atria [1]; compound alone, 100 μM, 20 min",36±6 % HDBL
same,ACF change when compound was added (initial),"isolated rat atria [1]; compound alone, 100 μM, at addition",-1.76%
same,ACFmax at the beginning of adding the compound,"isolated rat atria [1]; compound alone, 100 μM",increased continuously from the beginning
same,ACFmin at the beginning of adding the compound (initial decrease),"isolated rat atria [1]; compound alone, 100 μM",-6 % HDBL
same,isoprenaline-augmented ACF in presence of compound,isolated rat atria [1]; isoprenaline 10^-6 M + compound 10^-5 M,3±1 % HSBL
same,ACR (% increase baseline),isolated rat atria [2]; 10 μM mc2 + 1 μM isoprenaline,50±10 % increase baseline
same,ACR (% increase baseline),isolated rat atria [2]; 100 μM mc2 + 1 μM isoprenaline,6±7 % increase baseline
same,"ACR increase, percentage over the base line",isolated rat atria [2],did not change
"Cc1cc(=O)[nH]c2ccc(OCCCC(=O)N3CCCC3)cc12 [mc6, 6-(4-oxo-4-(pyrrolidin-1-yl)butoxy)-4-methylquinolin-2(1H)-one]","ACF increase, percentage over the base line","isolated rat atria [1]; compound alone, 100 μM",11±4%
same,"ACR increase, percentage over the base line",isolated rat atria [2],65±6%
same,isoprenaline-induced ACR in presence of compound,isolated rat atria [2],91±6 % HSBL
"CC(C)NCC(O)c1ccc(O)c(O)c1 (stereo not shown) [isoprenaline, isoprenaline hydrochloride]",ACF (% increase baseline),isolated rat atria [1]; [3],14±6 % increase baseline
same,threshold concentration of ACFmax curve,isolated rat atria [1]; isoprenaline alone,10^-10 M
same,maximum ACFmax,"isolated rat atria [1]; isoprenaline alone, 3×10^-8 M",21 % HSBL
same,"ACF maximum, higher than systolic base line (HSBL)","isolated rat atria [1]; isoprenaline alone, 10^-6 M",14±6 % HSBL
same,"ACFmin, higher than diastolic base line (HDBL)","isolated rat atria [1]; isoprenaline alone, 10^-6 M",10.23±5 % HDBL
same,threshold concentration for ACF increase,"isolated rat atria [1]; isoprenaline alone, cumulative concentrations",10^-10 M
same,ACR (% increase baseline),isolated rat atria [2]; [3],68±12 % increase baseline
same,threshold concentration for ACR increase,isolated rat atria [2]; isoprenaline alone,10^-10 M
"Cc1cc(=O)[nH]c2ccc(OCCCC(=O)N3CCC(O)CC3)cc12 [mc3, 6-(4-(4-hydroxypiperidin-1-yl)-4-oxobutoxy)4-methylquinolin-2(1H)-one]",pIC50,PDE3A,6.00
same,effect on isoprenaline concentration-response curve (ACF),isolated rat atria [1]; [4],did not change
same,"ACF increase, percentage over the base line","isolated rat atria [1]; compound alone, 100 μM",did not change
same,effect on isoprenaline concentration-response curve (ACR),isolated rat atria [2]; [4],did not make any significant changes
same,"ACR increase, percentage over the base line",isolated rat atria [2],did not change
